HKDC1 inhibitor: HKDC1 (human) hexokinase inhibition | Q2TB90 | recombinant HKDC1, G6PDH/diaphorase resazurin coupled fluorescence | inhibition, % at 20 µM | hit rate 0.16% among 340,000 | AID 493160;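 active = inhibition above about 35% when tested at 20 µM, limit read from the data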;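 note: plate controls were DMSO wells with enzyme for no effect and DMSO wells lacking enzyme for full effect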
Target sequence (Q2TB90 whole entry, looked up): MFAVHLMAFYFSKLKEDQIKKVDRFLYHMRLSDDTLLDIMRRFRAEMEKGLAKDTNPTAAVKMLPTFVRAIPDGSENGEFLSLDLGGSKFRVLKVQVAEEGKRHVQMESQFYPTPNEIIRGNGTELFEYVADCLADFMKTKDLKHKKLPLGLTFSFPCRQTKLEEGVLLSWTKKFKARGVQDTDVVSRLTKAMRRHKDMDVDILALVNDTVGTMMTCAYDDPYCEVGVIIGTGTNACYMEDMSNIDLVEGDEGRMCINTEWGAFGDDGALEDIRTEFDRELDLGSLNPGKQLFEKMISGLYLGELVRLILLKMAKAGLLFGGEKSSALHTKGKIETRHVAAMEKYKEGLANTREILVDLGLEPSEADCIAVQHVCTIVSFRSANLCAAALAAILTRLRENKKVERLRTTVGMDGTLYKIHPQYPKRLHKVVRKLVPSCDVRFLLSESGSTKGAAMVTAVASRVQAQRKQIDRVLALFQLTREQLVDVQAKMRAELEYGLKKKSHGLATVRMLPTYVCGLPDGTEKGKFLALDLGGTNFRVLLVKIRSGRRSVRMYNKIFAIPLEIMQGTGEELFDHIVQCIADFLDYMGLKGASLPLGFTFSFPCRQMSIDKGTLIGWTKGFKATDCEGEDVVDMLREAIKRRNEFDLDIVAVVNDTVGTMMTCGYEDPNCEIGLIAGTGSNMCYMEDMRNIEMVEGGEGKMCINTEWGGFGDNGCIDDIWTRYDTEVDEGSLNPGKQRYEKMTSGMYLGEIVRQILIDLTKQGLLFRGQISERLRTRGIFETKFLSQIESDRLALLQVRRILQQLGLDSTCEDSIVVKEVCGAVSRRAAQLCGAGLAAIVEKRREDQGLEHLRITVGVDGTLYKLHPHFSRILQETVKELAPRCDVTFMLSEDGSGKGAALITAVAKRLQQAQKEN
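System: Recombinant HKDC1 hexokinase | Amount: HKDC1 at 5 µg/mL | Reagent: Glucose with 1 mM ATP | Doses: Single 20 µM dose | Incubation: Reaction time 90 min, room temperature, protected from light | Signal: Coupled resazurin fluorescence, excitation 525 nm, emission 613 nm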
VIM-2 inh: inhibitors of Pseudomonas aeruginosa VIM-2 metallo-beta-lactamase; inhibition, % at 5.6 µM; hit rate 0.89% among 290,000; purified VIM-2, nitrocefin hydrolysis, epi-absorbance fluorescence;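 active = inhibition above the mean of all tested compounds plus 3 SD, cutoff set per screening run, cut at about 7.5% in these data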;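 note: red hydrolysis product quenches plate fluorescence so inhibitors raise well fluorescence; 0% = enzyme with DMSO and 100% = DMSO without enzyme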
MIN6 prolif: MIN6 beta-cell proliferation induction. MIN6 cells proliferation, ATPlite luminescence, 48 h; cells starved in 0.2% serum; 100% = growth in 10% serum. proliferation, % at 10 µM. hit rate 0.29% among 330,000;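 active = compounds whose signal lies at least 3.5 SD above the mean of all wells on their plate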;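 note: 0% = DMSO-treated cells in low-serum medium and 100% = 10% serum control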
ATG4B inh: blocks human ATG4B protease cleavage of LC3 substrate; Q9Y4P1; ATG4B cleavage of LC3-PLA2, NBD-HPC fluorescence, 1 h; inhibition, % at 8.33 µM; hit rate 0.51% among 340,000; in the data active = inhibition above about 40%
PvdQ acylase: blocks Pseudomonas aeruginosa PvdQ acylase activity. purified PvdQ acylase, fluorescence plate reader. inhibition, % at 10 µM. hit rate 0.063% among 340,000; in the data active = inhibition above about 30%, passing the limit was not always enough; inconclusive = no clear call, values can overlap the other calls;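 note: 0% = vehicle neutral wells and 100% = reference inhibitor wells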
IMP-1 inh-1: blocks Pseudomonas aeruginosa IMP-1 metallo-beta-lactamase | purified IMP-1, nitrocefin hydrolysis, epi-absorbance fluorescence | inhibition, % at 5.6 µM | hit rate 0.45% among 290,000 | AID 1556;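 active = inhibition above the mean plus 3 SD of all compounds in the same screening run, cut at about 4.5% in these data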;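 note: 0% = IMP-1 with DMSO and 100% = DMSO wells lacking enzyme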
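System: purified IMP-1; amount: IMP-1 0.2 nM before substrate addition; compound: single dose, 5.6 µM; times: 25 °C, 15 min preincubation, 25 min reaction; signal: Epi-absorbance via hydrolysed-nitrocefin quenching of white-plate fluorescence, 480/530 nm, EDTA stop; benchmarks: DMSO with and without IMP-1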
IMP-1 inh-2: selectivity counter-screen for VIM-2 inhibitors: IMP-1 metallo-beta-lactamase inhibitors; shares compounds with VIM-2 inh; purified IMP-1, nitrocefin hydrolysis, epi-absorbance fluorescence; inhibition, % at 5.6 µM; 1,300 tested, under 10 active; AID 1856; call rule not given here;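 note: 0% = enzyme with vehicle and 100% = vehicle without enzyme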
VIM-2 FRET ctr: VIM-2 FRET inhibition, artifact counter-screen; shares compounds with VIM-2 inh; purified VIM-2, CCF2 FRET substrate hydrolysis; inhibition, % at 5.6 µM; hit rate 23% among 1,300;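 active = inhibition above the mean of all tested compounds plus 3 SD, cut at about 19% in these data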;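 note: 0% = VIM-2 plus DMSO and 100% = no enzyme wells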
TEM-1 counter: TEM-1 inhibition, counter-screen for VIM-2 inhibitors; shares compounds with VIM-2 inh; Purified TEM-1, nitrocefin hydrolysis, epi-absorbance fluorescence; inhibition, % at 5.6 µM; hit rate 3% among 1,300;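 active = inhibition above that campaign's mean inhibition plus 3 SD, cut at about 0.46% in these data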;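 note: 0% = TEM-1 with DMSO and 100% = TEM-1 with 100 µM potassium clavulanate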
VIM-2 confirm 2: confirmation of P. aeruginosa VIM-2 metallo-beta-lactamase inhibitors. shares compounds with VIM-2 inh. purified VIM-2, nitrocefin hydrolysis, epi-absorbance. inhibition, % at 5.6 µM. hit rate 96% among 1,300. AID 2187;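 active = inhibition of the VIM-2 beta-lactamase enzyme above about 11% from the earlier first-round screen, limit read from the data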;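 note: 0% = VIM-2 with DMSO and 100% = buffer wells without enzyme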
* marks the source's active call; other numbers are inactive results; ? = inconclusive; . = no result shown. Rows were chosen to be rich in hits. Some 2% of all compounds tested hit in one or more screens of this group.

SMILES | HKDC1 inhibitor | VIM-2 inh | MIN6 prolif | ATG4B inh | PvdQ acylase | IMP-1 inh-1 | IMP-1 inh-2 | VIM-2 FRET ctr | TEM-1 counter | VIM-2 confirm 2
CC(=O)Nc1ccccc1OCC(=O)NC(C)c1ccccc1 (stereo not drawn) | -11 | 0 | 3 | -17 | -8 | 1 | . | . | . | .
O=C(NCc1ccc(Cl)cc1Cl)C(=O)N1CCCCC1 | -1 | 3 | -2 | 11 | -10 | 1 | . | . | . | .
CN(C)S(=O)(=O)c1cccc(NC(=S)N/N=C/C2CC=CCC2)c1 (stereo not drawn) | -11 | 71* | -3 | -13 | -4 | -4 | -3 | 83* | -6 | 76*
O=C(CSc1nnc(NC(=O)C2CC2)s1)NCc1ccccc1Cl | 10 | 29* | 7 | 12 | -4 | -3 | -3 | 53* | -6 | 35*
CNC(=O)c1cc2c(=O)n3cccc(C)c3nc2n(C(C)C)c1=N | 3 | 12* | -2 | -10 | -33 | 1 | -3 | -92 | -6 | 26*
O=C(NCCCn1cccn1)C1CCC(=O)N(CCc2ccccc2)C1 (stereo not drawn) | -5 | 0 | 0 | 5 | 0 | -3 | . | . | . | .
Cc1cccn2c(=O)c3cc(C(=O)NCCc4ccccc4)c(=N)n(CCCn4ccnc4)c3nc12 | -14 | 14* | -3 | -10 | -19 | -1 | -2 | -39 | -6 | 51*
Cc1oc2cc3oc(=O)c(CCC(=O)N4C[C@H]5C[C@@H](C4)c4cccc(=O)n4C5)c(C)c3cc2c1C | 6 | 1 | 5 | -11 | -2 | -2 | . | . | . | .
CC1CCN(C2CCN(S(=O)(=O)c3ccc(C(F)(F)F)cc3)CC2)CC1 | -2 | -4 | -2 | 1 | -4 | -2 | . | . | . | .
CCOC(=O)C1CCN(S(=O)(=O)CCNC(=O)c2ccc(F)cc2)CC1 | -6 | . | -1 | -14 | -14 | . | . | . | . | .
O=C(CSc1nnc(NC(=O)c2ccccc2F)s1)NCc1ccco1 | -2 | 41* | -5 | -4 | 0 | -1 | -3 | 68* | -6 | 49*
CC(=O)c1cccc(NC(=O)C(C)OC(=O)Cc2c[nH]c3ccccc23)c1 (stereo not drawn) | -4 | . | -1 | -8 | -3 | . | . | . | . | .
CCOC(=O)CSc1nc(N)c(C#N)c(-c2ccc(OCC)cc2)c1C#N | -8 | -3 | -1 | -3 | -2 | -4 | . | . | . | .
Cc1ccc(-c2csc(=Nc3cccnc3)n2CCCn2ccnc2)cc1C | -7 | 18* | 0 | 7 | 1 | -4 | -2 | -25 | -8 | 30*
O=C(NCCCO)c1ccc2nc(-c3ccco3)c(-c3ccco3)nc2c1 | 11 | -3 | . | 0 | 11 | -1 | . | . | . | .
Fc1ccc(-c2ccc(/C=N/n3cnnc3)o2)cc1 | -6 | 18* | -3 | 0 | -12 | -2 | -2 | -1 | -6 | 30*
Cc1cc(NCCCN(C)C)n2c(nc3ccccc32)c1C#N | 6 | 57* | -1 | 3 | -34 | -4 | -6 | -5 | -11 | 65*
COc1cc2c(cc1OC)C(C)N(C(=O)c1nccnc1C(=O)O)CC2 (stereo not drawn) | -2 | 20* | -2 | -1 | -3 | -2 | -3 | 43* | -6 | 33*
Cc1cc(C)n(-c2nc(NCc3cccnc3)c3c4c(sc3n2)COC(C)(C)C4)n1 | 28 | 48* | -2 | -8 | -1 | -2 | -3 | -17 | 0 | 64*
Oc1c(Br)cc(/C=N/n2c(-c3ccccc3)n[nH]c2=S)cc1Br | 0 | 27* | -2 | 0 | -17 | -5 | -2 | 50* | -7 | 39*
Fc1ccccc1-c1n[nH]c(=S)n1Cc1ccccc1 | 0 | 28* | 0 | 2 | 2 | -5 | -4 | 50* | -8 | 34*
C=CCOc1ccc2ccccc2c1CNn1c(C)n[nH]c1=S | -3 | 17* | 4 | -1 | -5 | -2 | -4 | 33* | -6 | 20*
CCCC(=O)Nc1nc2c(OC)ccc(OC)c2s1 | -2 | -2 | 4 | -1 | -7 | -3 | . | . | . | .
COc1ccc(OC)c(N2C(=O)CCCC2=O)c1 | -1 | -2 | -3 | -5 | -4 | 0 | . | . | . | .
O=c1onc(-c2ccc(Cl)cc2Cl)n1-c1cccnc1 | -1 | -2 | -1 | -3 | -9 | -2 | . | . | . | .
SMILES | HKDC1 inhibitor | VIM-2 inh | MIN6 prolif | ATG4B inh | PvdQ acylase | IMP-1 inh-1 | IMP-1 inh-2 | VIM-2 FRET ctr | TEM-1 counter | VIM-2 confirm 2
Cc1cc(C)c(O)c(C2(O)C(=O)c3ccccc3C2=O)c1 | -6 | -1 | -1 | -1 | 15 | -3 | . | . | . | .
CCC1CCCCN1C(=O)c1cc2c(=O)n3cccc(C)c3nc2s1 (stereo not drawn) | 14 | 15* | -2 | -10 | -9 | -1 | -3 | -2 | -6 | 21*
c1ccc2c(CN3CCCCC3)csc2c1 | -11 | -1 | 3 | -2 | -6 | 0 | . | . | . | .
CCOC(=O)c1sc2ccccc2c1OC(=O)c1ccccc1 | 0 | -4 | -3 | 11 | -9 | -4 | . | . | . | .
Cc1ccc(C)c(N(CC(=O)NC2CCCC2)C(=O)CCC(=O)Nc2nccs2)c1 | 2 | -1 | 1 | 1 | -21 | -1 | . | . | . | .
CC(C)[C@H](NC(=O)N1CC(=O)Nc2ccccc21)C(=O)N[C@H](Cc1c[nH]c2ccccc12)C(=O)O | -4 | 13* | 0 | -28 | -11 | 1 | -1 | 22* | -1 | 12*
Cc1c(C)c2cc(Cl)c(OCC(=O)NC3CC(C)(C)NC(C)(C)C3)cc2oc1=O | -6 | 16* | 3 | -3 | -6 | -1 | -3 | 3 | -5 | 22*
O=C(N/N=C1\CC2CC=CC12)c1ccccc1Cl (stereo not drawn) | -6 | -2 | 3 | 11 | 17 | -1 | . | . | . | .
Cc1c(OCC(=O)NCCCn2ccnc2)ccc2c3c(c(=O)oc12)CCC3 | 1 | 48* | -2 | 7 | -14 | -1 | -3 | -8 | -13 | 58*
COCC(=O)Nc1nnc(SCC(=O)NCc2cccs2)s1 | -1 | 22* | -2 | -3 | -14 | -3 | -3 | 53* | -3 | 38*
Cc1cc(=O)oc2c3c(cc(OCC(=O)NC(C)C)c12)OC(C)(C)CC3 | 7 | -1 | . | -3 | 11 | -3 | . | . | . | .
C#CCOCCOCCOCCNc1nc(N2CCN(C(=O)[C@H](CCC(=O)O)n3cc(C(N)CO)nn3)CC2)nc(N2CCN(C(=O)[C@H](CCC(=O)O)n3cc(C(N)CC(C)C)nn3)CC2)n1 (stereo partly drawn) | . | . | 7 | . | . | . | . | . | . | .

From PubChem
